# Experimental data from different studies.
Compound,cell line,read-out,technique,tested at,time,endpoint,value
C[C@H]1Oc2cc(cnc2N)-c2c(nn(C)c2C#N)CN(C)C(=O)c2ccc(F)cc21,A-431,cell growth or viability,,,,IC50,> 10 µM
CC(C)(C)c1cnc(CSc2cnc(NC(=O)C3CCN(CCCCSc4cccc5c4C(=O)N(C4CCC(=O)NC4=O)C5=O)CC3)s2)o1 (stereo not shown),HH,cell growth or viability,CCK-8,10 nM,,viability,105%
CC(=NNC(=O)c1ccncc1)c1ccc(Nc2nnc(-c3ccc(Cl)cc3)c3ccccc23)cc1,HepG2,cell growth or viability,MTT,0.156 µM,,cell death,17.1%
C=CC(=O)NC1CCN(c2ncc3ncnc(Nc4ccc(Oc5ccc6c(c5)ncn6C)c(C)c4)c3n2)CC1,MKN-7,cell growth or viability,,,,EC50,0.00659 µM
CC(C)(C)c1cnc(CSc2cnc(NC(=O)C3CCN(CCCCCCCCSc4cccc5c4CN(C4CCC(=O)NC4=O)C5=O)CC3)s2)o1 (stereo not shown),HH,cell growth or viability,CCK-8,1 nM,,viability,97.4%
O=C(Nc1ccc(Oc2nnc(-c3ccc(Cl)cc3)c3ccccc23)cc1)c1cccc([N+](=O)[O-])c1,HepG2,cell growth or viability,MTT,10 µM,,cell death,93.8%
CCOC(=O)c1nn(-c2cccc(Cl)c2)/c(=N/N=C(\C)c2ccc(NC(=O)c3ccc(Cl)cc3)cc2)s1,HepG2,cell growth or viability,MTT,5 µM,,viability,2.59%
CC(C)(C)c1cnc(CSc2cnc(NC(=O)C3CCN(C(=O)COCCOCCSc4cccc5c4C(=O)N(C4CCC(=O)NC4=O)C5=O)CC3)s2)o1 (stereo not shown),HH,cell growth or viability,CCK-8,0.25 µM,,viability,92.9%
CNc1ncc2c(/C=C/C(=O)N3CCC(OC)CC3)nn(CC(OC)OC)c2n1,OE33,cell growth or viability,resazurin,,5 days,EC50,> 30 µM
CC(=NNC(=O)c1ccc(N)cc1)c1ccc(Nc2nnc(-c3ccc(Cl)cc3)c3ccccc23)cc1,HepG2,cell growth or viability,MTT,0.312 µM,24 h,viability,98.2%
CNc1ncc2c(/C=C/C(=O)N3CCC(OC)CC3)nn(CC3OCCO3)c2n1,OE33,cell growth or viability,resazurin,,5 days,EC50,> 30 µM
S=C(Nc1ccccc1)Nc1ccc(Oc2nnc(-c3ccc(Cl)cc3)c3ccccc23)cc1,HepG2,cell growth or viability,MTT,1.25 µM,24 h,viability,57.1%
O=C(Nc1ccccc1)Nc1ccc(C(F)(F)F)cc1,LAD2,degranulation,,,,IC50,8.31 µM
CNc1ncc2c(/C=C/C(=O)N3CCC(OC)CC3)nn(CC(C)(C)C)c2n1,OE33,cell growth or viability,resazurin,,5 days,EC50,> 30 µM
CC(=O)Nc1ccc(Oc2nnc(-c3ccc(Cl)cc3)c3ccccc23)cc1,HepG2,cell growth or viability,MTT,0.625 µM,,cell death,88.3%
CNc1ncc2c(/C=C/C(=O)N3CCC(OC)CC3)nn(CC3CCCCC3)c2n1,OE33,cell growth or viability,resazurin,,5 days,EC50,6.51 µM
CC(=NNC(=O)c1cccnc1)c1ccc(Nc2nnc(-c3ccc(Cl)cc3)c3ccccc23)cc1,HepG2,cell growth or viability,MTT,10 µM,,cell death,96.8%
CNc1ncc2c(/C=C/C(=O)N3CCC(OC)CC3)nn(Cc3ccc(C(F)(F)F)cc3)c2n1,OE33,cell growth or viability,resazurin,,5 days,EC50,1.32 µM
CC(C)(C)c1cnc(CSc2cnc(NC(=O)C3CCN(CCCCCCCCSc4cccc5c4C(=O)N(C4CCC(=O)NC4=O)C5=O)CC3)s2)o1 (stereo not shown),HH,cell growth or viability,CCK-8,0.25 µM,,viability,0%
CNc1ncc2c(/C=C/C(=O)N3CCC(c4ccccc4)CC3)nn(CC3CCCC3)c2n1,OE33,cell growth or viability,resazurin,,5 days,EC50,> 30 µM
O=C(Nc1ccccc1)Nc1ccc(Oc2nnc(-c3ccc(Cl)cc3)c3ccccc23)cc1,HepG2,cell growth or viability,MTT,0.625 µM,,cell death,94.7%
CC(C)(C)c1cnc(CSc2cnc(NC(=O)C3CCN(C(=O)CCCSc4cccc5c4C(=O)N(C4CCC(=O)NC4=O)C5=O)CC3)s2)o1 (stereo not shown),HH,cell growth or viability,CCK-8,0.25 µM,,viability,86.7%
